Laboratory results: ChEMBL document CHEMBL4007393 (J Med Chem, 2017)
≈ marks a conversion by molar mass, not a printed value.

What was measured:
[1] = Plasma concentration in FVB mouse at 30 mg/kg, administered through oral gavage as single dose measured after 48 hrs post dose by LC-MS analysis; assay type: ADME, organism-based
Summary of the method: (§1)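 Non-infected mice given one oral gavage dose of 30 mg/kg as an aqueous suspension. Terminal cardiac blood taken under isoflurane, centrifuged at 4 °C, plasma stored at -20 °C. Plasma proteins precipitated with acetonitrile (2:1 or 3:1), supernatant run by LC/MS with diazepam internal standard against a blank mouse plasma calibration curve. PK parameters calculated noncompartmentally.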

[2] = AUC (0 to infinity) in FVB mouse at 30 mg/kg, administered through oral gavage as single dose by LC-MS analysis; assay type: ADME, organism-based; set-up: dose 30 mg/kg, time infinity, route oral; conditions: in vivo; summary of the method: as §1
[3] = Kinetic solubility of the compound in water after 30 mins by nephelometric analysis; assay type: physicochemical; conditions: read-out: Kinetic_solubility
Summary of the method: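 DMSO stock diluted into water to 1% final DMSO and left at ambient temperature for 30 min. Solubility range read by nephelometry.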

[4] = Cmax in FVB mouse at 30 mg/kg, administered through oral gavage as single dose by LC-MS analysis; assay type: ADME, organism-based; set-up: dose 30 mg/kg, route oral; conditions: in vivo; summary of the method: as §1
Rattus norvegicus = assay: Drug accumulation in rat at 100 to 300 mg/kg, po administered every third day for 5 doses measured after 2 weeks relative to control; assay type: ADME, organism-based; conditions: in vivo, 336 h
Summary of the method: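 Male rats were given oral gavage doses of 100 or 300 mg/kg every third day for five doses, alongside a vehicle group. The vehicle was the same formulation used for the mouse efficacy studies. Plasma concentrations were followed over the dosing period to assess accumulation, together with general condition, body weight, biochemistry and histopathology.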

[5] = Plasma concentration in rat at 100 mg/kg, po administered every third day for 5 doses measured after 2 weeks; assay type: ADME, organism-based
Summary of the method: (§2)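 Male rats dosed by oral gavage at 100 or 300 mg/kg every third day for 5 doses, in the same vehicle as the mouse efficacy and exposure studies; vehicle controls included. Endpoints: general condition, body weight, clinical biochemistry, histopathology, mortality and plasma concentrations.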

[6] = Plasma concentration in rat at 300 mg/kg, po administered every third day for 5 doses measured after 2 weeks; assay type: ADME, organism-based; summary of the method: as §2

Structure (SMILES)	concentration at 48 h [1] [nM]	AUC(0-inf) [2] [µM·h]	solubility kinetic at 0.5 h [3] [µg/mL]	Cmax [4] [nM]	fold change (FC) (Rattus norvegicus)	concentration at 336 h [5] [ng/mL]	concentration at 336 h [6] [ng/mL]
O[C@H]1CC[C@H](NCCCOc2ccc([C@H]3CC[C@]4(CC3)OOC3(O4)C4CC5CC(C4)CC3C5)cc2)CC1 (stereo partly drawn)	26.5	12.8	> 100	721			
c1cc([C@H]2CC[C@]3(CC2)OOC2(O3)C3CC4CC(C3)CC2C4)ccc1OCCN1CCNCC1 (stereo partly drawn)	23.9	16.8	> 100	752			
c1ccc([C@H]2CC[C@]3(CC2)OOC2(O3)C3CC4CC(C3)CC2C4)c(OCCN2CCOCC2)c1 (stereo partly drawn)			3.1 to 6.3 (≈ 6.6 to 13.4 µM)				
FC1(F)C2CC3CC1CC(C2)C31OO[C@]2(CC[C@@H](c3ccc(OCCN4CCOCC4)cc3)CC2)O1 (stereo partly drawn)			1.6 to 3.1 (≈ 3.16 to 6.13 µM)				
CC(C)(N)CNC(=O)C[C@H]1CC[C@]2(CC1)OOC1(O2)C2CC3CC(C2)CC1C3 (stereo partly drawn)	< 1	2.61	> 100	776			
c1cc([C@H]2CC[C@]3(CC2)OOC2(O3)C3CC4CC(C3)CC2C4)ccc1OCCC1CCNCC1 (stereo partly drawn)	192	34.1	> 100	1190			
NCCOc1ccc([C@H]2CC[C@]3(CC2)OOC2(O3)C3CC4CC(C3)CC2C4)cc1 (stereo partly drawn)	4.73	3.42	> 100	287	1 to 4		
NCCCOc1ccc([C@H]2CC[C@]3(CC2)OOC2(O3)C3CC4CC(C3)CC2C4)cc1 (stereo partly drawn)					1 to 4		
c1cc([C@H]2CC[C@]3(CC2)OO[C@]2(O3)C3CC4CC(C3)CC2C4)ccc1OCCN1CCOCC1 [ARTEFENOMEL]	132	38.7	< 1.6	3800		4600	6300
c1cc([C@H]2CC[C@]3(CC2)OOC2(O3)C3CC4CC(C3)CC2C4)ccc1OCC1CCNCC1 (stereo partly drawn)	17.9	8.9	12.5 to 25 (≈ 27.6 to 55.1 µM)	465			
CC1(C)CC(O)(COc2ccc([C@H]3CC[C@]4(CC3)OOC3(O4)C4CC5CC(C4)CC3C5)cc2)CC(C)(C)N1 (stereo partly drawn)	122	32.9	> 100	1000			
c1cc([C@H]2CC[C@]3(CC2)OOC2(O3)C3CC4CC(C3)CC2C4)ccc1OCCN1CCCCC1 (stereo partly drawn)			6.3 to 12.5 (≈ 13.5 to 26.7 µM)				
c1cc([C@H]2CC[C@]3(CC2)OOC2(O3)C3CC4CC(C3)CC2C4)ccc1OCCN1CCC1 (stereo partly drawn)			> 100				
O=C(c1ccc([C@H]2CC[C@]3(CC2)OOC2(O3)C3CC4CC(C3)CC2C4)cc1)N1CCNCC1 (stereo partly drawn)			> 100				
[O-][S+]1CCN(CCCOc2ccc([C@H]3CC[C@]4(CC3)OOC3(O4)C4CC5CC(C4)CC3C5)cc2)CC1 (stereo partly drawn)			< 1.6				1000 to 2000
c1cc([C@H]2CC[C@]3(CC2)OOC2(O3)C3CC4CC(C3)CC2C4)ccc1CN1CCOCC1 (stereo partly drawn)			1.6 to 3.1 (≈ 3.64 to 7.05 µM)				
CS(=O)(=O)N1CCN(CCCOc2ccc([C@H]3CC[C@]4(CC3)OOC3(O4)C4CC5CC(C4)CC3C5)cc2)CC1 (stereo partly drawn)			< 1.6				
c1cc([C@H]2CC[C@]3(CC2)OOC2(O3)C3CC4CC(C3)CC2C4)ccc1OC1CCNCC1 (stereo partly drawn)	49.4	16.4	> 100	810			
c1cc([C@H]2CC[C@]3(CC2)OOC2(O3)C3CC4CC(C3)CC2C4)ccc1OCCOC1CCNCC1 (stereo partly drawn)	97.6	19	50 to 100 (≈ 103 to 207 µM)	633			
CC(C)(CN)Oc1ccc([C@H]2CC[C@]3(CC2)OOC2(O3)C3CC4CC(C3)CC2C4)cc1 (stereo partly drawn)	7.97	11.3	> 100	529			
CC(C)(O)CNCCCOc1ccc([C@H]2CC[C@]3(CC2)OOC2(O3)C3CC4CC(C3)CC2C4)cc1 (stereo partly drawn)	36	22.8	> 100	1210			> 1900
c1cc([C@H]2CC[C@]3(CC2)OOC2(O3)C3CC4CC(C3)CC2C4)ccc1OCCN1CC2(COC2)C1 (stereo partly drawn)			50 to 100 (≈ 104 to 208 µM)				
NCCCCOc1ccc([C@H]2CC[C@]3(CC2)OOC2(O3)C3CC4CC(C3)CC2C4)cc1 (stereo partly drawn)	23.4	11	50 to 100 (≈ 117 to 234 µM)	370			
NC1CCN(S(=O)(=O)c2ccc([C@H]3CC[C@]4(CC3)OOC3(O4)C4CC5CC(C4)CC3C5)cc2)CC1 (stereo partly drawn)			12.5 to 25 (≈ 24.9 to 49.7 µM)				
c1cc([C@H]2CC[C@]3(CC2)OOC2(O3)C3CC4CC(C3)CC2C4)ccc1OCCN1CCCOCC1 (stereo partly drawn)	13.2	16.8	3.1 to 6.3 (≈ 6.41 to 13 µM)	2610			
N[C@H]1CC[C@@H](Oc2ccc([C@H]3CC[C@]4(CC3)OOC3(O4)C4CC5CC(C4)CC3C5)cc2)CC1 (stereo partly drawn)	145	29.5	25 to 50 (≈ 55.1 to 110 µM)	1170	1 to 4		
CC(C)(O)CN1CCC(Oc2ccc([C@H]3CC[C@]4(CC3)OOC3(O4)C4CC5CC(C4)CC3C5)cc2)CC1 (stereo partly drawn)	22.7	27.7	1.6 to 3.1 (≈ 3.13 to 6.06 µM)	1810			1000 to 2000
c1cc([C@H]2CC[C@]3(CC2)OOC2(O3)C3CC4CC(C3)CC2C4)ccc1OCCCN1CCOCC1 (stereo partly drawn)			1.6 to 3.1 (≈ 3.31 to 6.41 µM)				
CC(C)(N)CCOc1ccc([C@H]2CC[C@]3(CC2)OOC2(O3)C3CC4CC(C3)CC2C4)cc1 (stereo partly drawn)	89.2	27.8	50 to 100 (≈ 113 to 226 µM)	1050	1 to 4		
